Assay [1] addresses T1, Adenosine receptor A2b (Homo sapiens) (UniProt P29275).
T1 sequence (whole entry): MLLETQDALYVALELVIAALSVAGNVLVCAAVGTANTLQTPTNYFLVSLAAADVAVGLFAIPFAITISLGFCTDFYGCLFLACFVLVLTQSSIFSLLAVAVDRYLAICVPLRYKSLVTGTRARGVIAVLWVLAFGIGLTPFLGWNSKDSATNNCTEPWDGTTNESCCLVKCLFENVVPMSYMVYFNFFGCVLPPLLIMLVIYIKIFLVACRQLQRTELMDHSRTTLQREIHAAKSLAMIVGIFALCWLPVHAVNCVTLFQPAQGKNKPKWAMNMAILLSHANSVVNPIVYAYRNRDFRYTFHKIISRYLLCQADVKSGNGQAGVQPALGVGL
The assay can be described thus: Agonist activity human adenosine A2B receptor expressed in CHO cells assessed as stimulation of adenylate cyclase relative to NECA. Type of assay: functional, cell-based. The method, boiled down:
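Stably transfected CHO cells; cAMP accumulation by enzyme immunoassay kit. Relative potency computed as pEC50(compound) minus pEC50(NECA) determined in the same publication.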

Another assay concerns the target T2, Adenosine receptor A2b (Homo sapiens, UniProt P29275).
T2 sequence (P29275 whole entry): T1 sequence (whole entry)
The assay can be described thus: Agonist activity at human adenosine A2B receptor expressed in CHO cells assessed as stimulation of adenylate cyclase. Type of assay: functional, cell-based. A digest of the protocol:
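Stably transfected CHO cells; cAMP accumulation quantified by enzyme immunoassay kit per manufacturer's manual; EC50 derived.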

For assay [2], the target named is T3, Adenosine receptor A1 (Homo sapiens) (UniProt P30542).
T3 sequence (whole entry): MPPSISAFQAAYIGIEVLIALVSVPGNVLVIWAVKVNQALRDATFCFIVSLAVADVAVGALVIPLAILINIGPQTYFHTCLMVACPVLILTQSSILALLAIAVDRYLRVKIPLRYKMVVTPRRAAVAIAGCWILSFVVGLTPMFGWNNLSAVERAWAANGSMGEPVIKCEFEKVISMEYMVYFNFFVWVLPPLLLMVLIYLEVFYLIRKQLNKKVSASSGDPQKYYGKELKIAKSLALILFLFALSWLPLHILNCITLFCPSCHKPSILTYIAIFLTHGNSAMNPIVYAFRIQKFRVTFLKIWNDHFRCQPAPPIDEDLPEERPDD
In words: Displacement of [3H]CCPA from human adenosine A1 receptor expressed in CHO cells at 10 uM. In kind it is cell-based. A digest of the protocol: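 CHO membranes expressing receptor; [3H]CCPA final 1.0 nM, Tris-HCl 50 mM pH 7.4 with 10 mM MgCl2, 1 h at 25 °C; nonspecific with 10 μM NECA; filtration and scintillation counting; percent displacement at single 10 μM test concentration.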

The target of assay [3] is T4, Adenosine receptor A2a (Homo sapiens, UniProt P29274). In words: Displacement of [3H]CGS-21680 from human adenosine A2A receptor expressed in HEK293 cells at 10 uM. In kind it is cell-based. The method, boiled down:
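HEK293 membranes expressing receptor; [3H]CGS21680 final 10 nM in 50 mM Tris-HCl pH 7.4, 10 mM MgCl2, 1 h at 25 °C; nonspecific defined by 10 μM NECA; filtration, scintillation counting; percent displacement recorded at single 10 μM concentration.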

The next assay has as its target T5, Adenosine receptor A1 (Homo sapiens, UniProt P30542).
T5 sequence (P30542 whole entry): T3 sequence (whole entry)
The assay can be described thus: Displacement of [3H]CCPA from human adenosine A1 receptor expressed in CHO cells. In kind it is cell-based. (In general: Displacement assays read how much labelled ligand stays bound in the presence of the test substance.)

Assay [4] deals with T4, Adenosine receptor A2a. In words: Displacement of [3H]CGS-21680 from human adenosine A2A receptor expressed in HEK293 cells. Type of assay: cell-based.

T4 sequence (P29274 whole entry): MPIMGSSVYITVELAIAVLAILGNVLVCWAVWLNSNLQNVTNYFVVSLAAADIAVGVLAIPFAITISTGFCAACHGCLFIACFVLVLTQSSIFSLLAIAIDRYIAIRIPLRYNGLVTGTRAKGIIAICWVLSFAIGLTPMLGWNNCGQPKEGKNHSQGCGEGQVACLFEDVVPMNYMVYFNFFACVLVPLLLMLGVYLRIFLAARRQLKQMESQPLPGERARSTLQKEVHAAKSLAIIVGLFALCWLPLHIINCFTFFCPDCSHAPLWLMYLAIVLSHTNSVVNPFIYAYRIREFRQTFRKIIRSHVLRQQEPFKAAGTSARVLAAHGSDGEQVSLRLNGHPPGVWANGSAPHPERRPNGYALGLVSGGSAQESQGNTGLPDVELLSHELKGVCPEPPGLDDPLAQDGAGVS

Turning to `O=C(NNc1nc(OCCc2c[nH]c3cc(Br)ccc23)nc2c1ncn2[C@@H]1O[C@H](CO)[C@@H](O)[C@H]1O)c1ccco1`, the Activity was -0.315 in assay [1], 29% in assay [2] and 40% at Adenosine receptor A2a [3]. The concentration giving a half-maximal response (EC50) (in general, the concentration at which the effect is half-maximal) at Adenosine receptor A2b was determined as 289 nM. For the compound `O=C(COc1ccc(Nc2nc(OCCc3c[nH]c4cc(Br)ccc34)nc3c2ncn3[C@@H]2O[C@H](CO)[C@@H](O)[C@H]2O)cc1)Nc1ccccc1`, the Activity in assay [1] was -0.0092. The EC50 on Adenosine receptor A2b came to 143 nM. Moreover, the figures for the Ki on Adenosine receptor A1 and at Adenosine receptor A2a [4] were 370 nM and 1150 nM, respectively. Consider `CCNC(=O)[C@H]1O[C@@H](n2cnc3c(NNC(=O)c4ccco4)ncnc32)[C@H](O)[C@@H]1O`, for which the Activity in assay [1] was found to be 0.29.

Consider `CCNC(=O)[C@H]1O[C@@H](n2cnc3c(Nc4ccc(OCC(=O)Nc5ccc6c(c5)OCO6)cc4)ncnc32)[C@H](O)[C@@H]1O`, for which the Activity in assay [1] is 0.64. On the same count and under the same terms, the figure for `CCCCC#Cc1nc(N)c2ncn([C@@H]3O[C@H](CO)[C@@H](O)[C@H]3O)c2n1` is -1.62; for `Nc1nc(OCCc2cccc3ccccc23)nc2c1ncn2[C@@H]1O[C@H](CO)[C@@H](O)[C@H]1O` it is -1.01. Same read-out and setting: next, `CCNC[C@H]1O[C@@H](n2cnc3c(NC(=N)N)ncnc32)[C@H](O)[C@@H]1O`: 0.41.

In the case of `Nc1nc(OCCc2c[nH]c3ccccc23)nc2c1ncn2[C@@H]1O[C@H](CO)[C@@H](O)[C@H]1O`, in assay [1], the Activity was -0.33. The same measure, in the same setting: the figure for `CCNC(=O)[C@H]1O[C@@H](n2cnc3c(NNC(=O)c4ccc(Br)o4)ncnc32)[C@H](O)[C@@H]1O` is -0.363; for `CCNC(=O)[C@H]1O[C@@H](n2cnc3c(Nc4ccc(OCC(=O)Nc5ccccc5)cc4)ncnc32)[C@H](O)[C@@H]1O` it is 1.33; for `OC[C@H]1O[C@@H](n2cnc3c(NCc4ccccc4)ncnc32)[C@H](O)[C@@H]1O` it is -1.49. Same read-out and setting: next, `Nc1nc(OCCc2c[nH]c3ccc(F)cc23)nc2c1ncn2[C@@H]1O[C@H](CO)[C@@H](O)[C@H]1O`: -0.739. As for `NNc1nc(OCCc2c[nH]c3cc(Br)ccc23)nc2c1ncn2[C@@H]1O[C@H](CO)[C@@H](O)[C@H]1O`, the Activity in assay [1] was -0.0944. Moreover, the EC50 at Adenosine receptor A2b was 174 nM. In addition, the Ki – broadly, a dissociation constant, usually derived from enzyme kinetics or from competition with a known ligand – at Adenosine receptor A1 came out at 350 nM; at Adenosine receptor A2a [4], 2050 nM.

`CCNc1nc(C#C[C@H](O)c2ccccc2)nc2c1ncn2[C@@H]1O[C@H](CO)[C@@H](O)[C@H]1O`: the Activity in assay [1] was -0.579. Same read-out and setting: the figure for `Nc1nc(OCCc2c[nH]c3cc(Br)ccc23)nc2c1ncn2[C@@H]1O[C@H](CO)[C@@H](O)[C@H]1O` is 0.0389; for `CCNC(=O)[C@H]1O[C@@H](n2cnc3c(N)nc(C#C[C@@H](O)c4ccccc4)nc32)[C@H](O)[C@@H]1O` it is 1.04. Still for that read-out and setting: next, `CCNC(=O)[C@H]1O[C@@H](n2cnc3c(Nc4ccc(OCC(=O)Nc5ccc(Br)cc5)cc4)ncnc32)[C@H](O)[C@@H]1O`: 1.17. On to `O=C(COc1ccc(Nc2nc(OCCc3c[nH]c4cc(Br)ccc34)nc3c2ncn3[C@@H]2O[C@H](CO)[C@@H](O)[C@H]2O)cc1)N1CCCC1`, for which the results for the Activity (in assay [1]; at Adenosine receptor A2a [3]) were -0.838 and 46%, respectively. The 50% effective concentration (EC50) at Adenosine receptor A2b was 965 nM. Further, the Ki on Adenosine receptor A1 amounted to 420 nM. With `CC(C)Nc1nc(C#C[C@@H](O)c2ccccc2)nc2c1ncn2[C@@H]1O[C@H](CO)[C@@H](O)[C@H]1O`, the Activity in assay [1] came out at 0.398. On the same count and under the same terms, the figure for `CCNC(=O)[C@H]1O[C@@H](n2cnc3c(Nc4ccc(OCC(=O)Nc5ccc(I)cc5C(F)(F)F)cc4)ncnc32)[C@H](O)[C@@H]1O` is 0.161. On to `CCNC(=O)[C@H]1O[C@@H](n2cnc3c(NNC(=O)c4ccc(C)s4)ncnc32)[C@H](O)[C@@H]1O`, for which the Activity in assay [1] is -0.232. In the case of `CCNc1nc(OCCc2c[nH]c3ccccc23)nc2c1ncn2[C@@H]1O[C@H](CO)[C@@H](O)[C@H]1O`, in assay [1], the Activity is -1.37.

For the compound `CCNC(=O)[C@H]1O[C@@H](n2cnc3c(Nc4ccc(OCC(=O)Nc5ccc(Cl)cc5)cc4)ncnc32)[C@H](O)[C@@H]1O`, the Activity in assay [1] was 1.1. Same read-out and setting: next, `CCCCC#Cc1nc(NCC)c2ncn([C@@H]3O[C@H](CO)[C@@H](O)[C@H]3O)c2n1`: -1.62.

Consider `CCNC(=O)[C@H]1O[C@@H](n2cnc3c(Nc4ccc(OCC(=O)Nc5ccc(OC)cc5)cc4)ncnc32)[C@H](O)[C@@H]1O`, for which, in assay [1], the Activity was 0.68.

The values are drawn from ChEMBL document CHEMBL1145544, “Probing distal regions of the A2B adenosine receptor by quantitative structure-activity relationship modeling of known and novel agonists” (J Med Chem, 2008).
